Test results as given in article PMC3952852 (Molecular Biology of the Cell, 2014).

What was measured:
LIMK1 [1] = biological target: T1, LIMK1 (Homo sapiens, UniProt P53667); assay type: biochemical; details: range of inhibitor concentrations
Src = Src (Homo sapiens, UniProt P12931); assay: in vitro kinase assay, active Src; assay type: biochemical
ROCK = ROCK (Homo sapiens, UniProt Q13464); assay: in vitro kinase assay, ROCK; assay type: biochemical
PAK3 = PAK3 (Homo sapiens, UniProt O75914); assay: in vitro kinase assay, PAK3; assay type: biochemical
PKCα = PKCα (Homo sapiens, UniProt P17252); assay: in vitro kinase assay, PKCα; assay type: biochemical
CaMKIα = CaMKIα (Homo sapiens, UniProt Q14012); assay: in vitro kinase assay, CaMKIα; assay type: biochemical
[2] = system: P-cofilin in N1E-115 cells; assay: cofilin phosphorylation immunoblot in LIMK1-CFP-overexpressing N1E-115 cells; assay type: cell-based; details: 30 min
Jurkat cells [3] = assay: CXCL12-induced chemotaxis, Transwell, Jurkat cells; assay type: cell-based; details: pretreated 30 min, 5 nM CXCL12, 3 h
Outline: (§1)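 Cells at 2×10^6 cells/ml in RPMI1640 with 0.5% BSA were pretreated 30 min at room temperature with test compound or vehicle (final 0.3% DMSO). 2×10^5 cells went into the upper well (5-µm pore Transwell). The lower well held RPMI, 0.5% BSA, 5 nM CXCL12 and compound or vehicle. After 3 h at 37°C, migrated cells in the lower well were counted. Mean ± SD of four independent experiments; one-way ANOVA with Dunnett's test.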

JCaM1.6 cells = assay: CXCL12-induced chemotaxis, Transwell, JCaM1.6 cells; assay type: cell-based; details: Lck-deficient JCaM1.6, pretreated 30 min, 5 nM CXCL12, 3 h
Outline: as §1

[4] = system: P-cofilin in Jurkat cells; assay: CXCL12-induced cofilin phosphorylation in Jurkat cells; assay type: cell-based; details: 5 nM CXCL12 for 5 min
Outline: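 Jurkat cells (RPMI, 10% FCS) were stimulated with 5 nM CXCL12 for 5 min. Lysates in HEPES pH 7.4 lysis/kinase buffer were immunoblotted for P-cofilin, cofilin, P-MAPK and MAPK. P-cofilin was expressed relative to control cells, set at 1.0.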

P-MAPK in Jurkat cells = assay: CXCL12-induced MAPK phosphorylation in Jurkat cells; assay type: cell-based; details: 5 nM CXCL12 for 5 min
Outline: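 Jurkat cells grown in RPMI with 10% FCS were stimulated with 5 nM CXCL12 for 5 min, with or without test compound. Cells were lysed in HEPES pH 7.4 lysis/kinase buffer containing NP-40, NaF, Na3VO4 and protease inhibitors. Lysates were immunoblotted for P-MAPK and total MAPK, alongside P-cofilin and cofilin.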

Jurkat cells [5] = assay: CXCL12-induced lamellipodium formation in Jurkat cells; assay type: cell-based; details: Dam 30 min, then 5 nM CXCL12 for 20 min
Outline: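 Jurkat cells were given 5 µM test compound or vehicle for 30 min, then 5 nM CXCL12 for 20 min. They were fixed and stained with rhodamine–phalloidin for F-actin, then scored into three classes: large lamellipodia, small lamellipodia, or round without lamellipodium. 200–300 cells were counted per experiment. Class percentages are mean ± SD of three independent experiments.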

MDA-MB-231 cells = assay: serum-induced Matrigel invasion assay, MDA-MB-231 cells; assay type: cell-based, human; details: MDA-MB-231, Matrigel, 15 h
Outline: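 MDA-MB-231 cells (2×10^5 cells/ml) were serum-starved 3 h and resuspended in serum-free DMEM. They were pretreated 30 min at room temperature with test compound or vehicle (final 0.3% DMSO). Transwell inserts (8-µm pore) were coated with 50 µg Matrigel for 1 h at 37°C and washed three times with DMEM. 2×10^4 cells were loaded, with serum in the lower chamber. After 15 h, invaded cells on the lower membrane face were counted. Mean ± SD of six independent experiments; Dunnett's test.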

[6] = system: epidermal Langerhans cells; assay: hapten; assay type: in vivo, mouse; details: 20 μM topical
Outline: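 BALB/c mice (8–10 wk): each ear painted with 20 µl of 20 µM test compound in 2% DMSO in 1:4 acetone/olive oil, or vehicle. 30 min later, 20 µl 3% TNCB or vehicle applied, ± 20 µM compound; repainted at 12 h; ears taken 24 h post-TNCB. NH4SCN-separated, acetone-fixed epidermal sheets stained with FITC anti-I-Ad; confocal imaging, 15 areas/ear; five experiments, mean ± SD, ANOVA/Dunnett.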

[7] = system: P-cofilin in Vero 2-2 cells; assay: 2D gel analysis of 32P-labeled phospho-proteins in whole cell lysates; assay type: cell-based; details: 10 μM, 5 h
LIMK1 [8] = biological target: T1, LIMK1; assay: in vitro kinase assay, LIMK1; assay type: biochemical; details: cofilin substrate; for effect on the kinase activity of LIMK1: concentrations of 1–30 μM
Lck = details: read-out: IC50 for Lck; ref Jayasuriya et al., 1992; cited from earlier work

T1 sequence (P53667 whole entry): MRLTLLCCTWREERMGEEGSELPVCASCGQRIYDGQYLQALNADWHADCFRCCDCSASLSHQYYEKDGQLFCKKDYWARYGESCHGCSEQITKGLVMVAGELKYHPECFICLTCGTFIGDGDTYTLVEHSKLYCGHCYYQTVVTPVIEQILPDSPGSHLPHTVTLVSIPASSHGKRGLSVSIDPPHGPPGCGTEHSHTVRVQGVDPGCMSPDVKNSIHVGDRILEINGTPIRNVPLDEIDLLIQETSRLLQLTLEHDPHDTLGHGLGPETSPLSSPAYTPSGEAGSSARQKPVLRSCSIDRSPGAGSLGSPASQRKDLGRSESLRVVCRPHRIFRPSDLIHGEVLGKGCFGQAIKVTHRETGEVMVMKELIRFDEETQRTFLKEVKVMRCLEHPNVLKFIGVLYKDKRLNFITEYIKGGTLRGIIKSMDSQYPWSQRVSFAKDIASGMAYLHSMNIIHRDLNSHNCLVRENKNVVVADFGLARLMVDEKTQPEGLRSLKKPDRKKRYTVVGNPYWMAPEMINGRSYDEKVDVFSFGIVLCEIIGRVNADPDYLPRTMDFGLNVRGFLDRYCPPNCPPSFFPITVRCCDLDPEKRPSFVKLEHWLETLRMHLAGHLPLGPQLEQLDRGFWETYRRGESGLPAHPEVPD
Sequence of CaMKIα (Q14012 1-293, species assumed): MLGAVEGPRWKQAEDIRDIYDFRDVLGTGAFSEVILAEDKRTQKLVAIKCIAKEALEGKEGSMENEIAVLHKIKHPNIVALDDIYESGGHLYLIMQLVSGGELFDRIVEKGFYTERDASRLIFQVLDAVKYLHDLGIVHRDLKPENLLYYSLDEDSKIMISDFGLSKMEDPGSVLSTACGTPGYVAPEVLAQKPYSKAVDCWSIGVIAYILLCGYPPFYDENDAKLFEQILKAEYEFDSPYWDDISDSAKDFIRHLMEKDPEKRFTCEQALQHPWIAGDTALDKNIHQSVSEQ
Sequence of Src (P12931 270-523 limits assumed): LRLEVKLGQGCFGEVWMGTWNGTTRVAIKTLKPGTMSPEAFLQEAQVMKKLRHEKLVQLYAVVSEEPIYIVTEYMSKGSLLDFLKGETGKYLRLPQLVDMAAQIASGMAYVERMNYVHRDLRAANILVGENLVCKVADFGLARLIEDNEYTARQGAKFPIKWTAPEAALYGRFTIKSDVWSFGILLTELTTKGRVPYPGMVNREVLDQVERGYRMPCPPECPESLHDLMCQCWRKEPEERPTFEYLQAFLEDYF
Sequence of PAK3 (O75914 177-559, species assumed): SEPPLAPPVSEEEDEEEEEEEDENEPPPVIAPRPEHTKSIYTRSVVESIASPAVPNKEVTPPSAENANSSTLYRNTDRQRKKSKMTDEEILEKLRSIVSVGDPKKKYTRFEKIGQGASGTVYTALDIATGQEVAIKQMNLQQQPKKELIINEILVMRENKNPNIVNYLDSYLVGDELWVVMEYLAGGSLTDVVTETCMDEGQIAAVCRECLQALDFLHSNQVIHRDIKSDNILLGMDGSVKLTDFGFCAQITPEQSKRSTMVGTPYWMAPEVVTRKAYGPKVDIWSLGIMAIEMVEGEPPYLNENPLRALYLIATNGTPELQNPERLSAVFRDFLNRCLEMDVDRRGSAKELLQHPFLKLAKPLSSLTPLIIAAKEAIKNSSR
Sequence of ROCK (Q13464 1-727): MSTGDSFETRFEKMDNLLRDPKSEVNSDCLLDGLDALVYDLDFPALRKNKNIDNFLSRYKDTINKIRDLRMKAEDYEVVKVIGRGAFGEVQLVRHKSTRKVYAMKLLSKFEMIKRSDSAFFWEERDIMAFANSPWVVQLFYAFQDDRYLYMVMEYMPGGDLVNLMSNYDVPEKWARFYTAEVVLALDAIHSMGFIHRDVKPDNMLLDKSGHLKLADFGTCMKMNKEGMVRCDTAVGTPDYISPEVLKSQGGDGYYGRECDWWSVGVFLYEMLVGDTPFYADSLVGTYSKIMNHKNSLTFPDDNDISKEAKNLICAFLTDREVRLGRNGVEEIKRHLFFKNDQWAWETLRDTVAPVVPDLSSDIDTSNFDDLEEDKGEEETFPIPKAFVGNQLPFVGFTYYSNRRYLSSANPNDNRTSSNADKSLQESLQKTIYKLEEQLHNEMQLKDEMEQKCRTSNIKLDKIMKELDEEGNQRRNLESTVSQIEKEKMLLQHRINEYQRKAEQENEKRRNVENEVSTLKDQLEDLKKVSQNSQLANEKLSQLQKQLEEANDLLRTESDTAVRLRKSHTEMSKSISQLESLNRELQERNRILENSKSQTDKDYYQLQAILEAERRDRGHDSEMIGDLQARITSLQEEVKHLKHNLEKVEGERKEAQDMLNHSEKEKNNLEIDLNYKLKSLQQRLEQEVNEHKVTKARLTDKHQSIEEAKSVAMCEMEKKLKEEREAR

COc1c(C=O)c(O)cc2c1C(=O)c1ccccc1C2=O [Dam, 3-hydroxy-1-methoxy-9,10-dioxoanthraquinone-2-carbaldehyde]
concentration range inhibiting the kinase activity of LIMK1 in detailed in vitro BiFC assays (LIMK1 [1]): 5 to 10 µM
IC50 (Src): > 20 µM
IC50 (ROCK): > 20 µM
IC50 (PAK3): > 20 µM
IC50 (PKCα): > 20 µM
IC50 (CaMKIα): > 20 µM
concentration range significantly decreasing P-cofilin level [2]: 5 to 10 µM
concentration range inhibiting CXCL12-induced chemotaxis (Jurkat cells [3]): 3 to 10 µM
concentration range inhibiting CXCL12-induced chemotaxis (JCaM1.6 cells): 3 to 10 µM
concentration range suppressing CXCL12-induced increase of P-cofilin [4]: 3 to 10 µM
effect on increase in P-MAPK after CXCL12 stimulation (P-MAPK in Jurkat cells): unaffected
effect on lamellipodium formation after CXCL12 stimulation (Jurkat cells [5]): fewer cells with large lamellipodial protrusions and more cells with small or no lamellipodial protrusions
concentration range significantly suppressing serum-induced invasion (MDA-MB-231 cells): 3 to 10 µM
effect on hapten-induced Langerhans cell size changes ([6]; TNCB): no apparent effect
effect on Langerhans cell density of control ears ([6]; no TNCB): no effect
amount of P-cofilin in treated cells compared with untreated cells [7]: decreased

NO [Hydroxylamine, hydroxylamine]
effect of hydroxylamine alone on LIMK1 activity (LIMK1 [8]; LIMK1-CFP): no effect

Cc1cc(O)c2c(c1)C(=O)c1cc(O)cc(O)c1C2=O [emodin]
effect on the kinase activity of LIMK1 (LIMK1 [8]): no appreciable effect
IC50 (Lck): 18.5 µM

O=C1c2c(O)ccc(O)c2C(=O)c2c(NCCNCCO)ccc(NCCNCCO)c21 [mitoxantrone]
effect on the kinase activity of LIMK1 (LIMK1 [8]): no appreciable effect
